Key:
[1] = target: T1, zebrafish HDAC10 (Danio rerio, UniProt F1QCV2); test: fixed-point N-acetylputrescine hydrolysis assay; assay type: biochemical
T1 sequence (F1QCV2 1-675): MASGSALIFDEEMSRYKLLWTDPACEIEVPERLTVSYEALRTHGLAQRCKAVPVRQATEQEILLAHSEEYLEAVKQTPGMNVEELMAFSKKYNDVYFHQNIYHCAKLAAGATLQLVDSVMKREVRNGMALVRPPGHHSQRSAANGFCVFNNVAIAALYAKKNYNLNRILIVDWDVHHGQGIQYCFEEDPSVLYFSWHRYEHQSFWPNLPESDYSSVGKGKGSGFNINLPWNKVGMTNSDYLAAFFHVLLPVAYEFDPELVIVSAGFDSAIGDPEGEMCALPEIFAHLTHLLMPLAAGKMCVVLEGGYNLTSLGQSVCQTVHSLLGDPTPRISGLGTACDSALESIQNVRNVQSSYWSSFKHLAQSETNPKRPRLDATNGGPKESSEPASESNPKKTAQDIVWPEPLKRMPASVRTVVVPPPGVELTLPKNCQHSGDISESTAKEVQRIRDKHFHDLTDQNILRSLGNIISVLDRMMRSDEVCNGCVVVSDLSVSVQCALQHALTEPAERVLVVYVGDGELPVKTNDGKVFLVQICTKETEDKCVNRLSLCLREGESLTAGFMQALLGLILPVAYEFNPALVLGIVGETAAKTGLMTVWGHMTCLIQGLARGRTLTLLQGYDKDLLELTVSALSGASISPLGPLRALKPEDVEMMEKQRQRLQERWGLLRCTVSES
Summary of the method: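 N-acetylputrescine 800 μM added; quenched after 45–60 min with sodium bicarbonate plus dansyl chloride, 50 °C 1 h. Dansylated product quantified by LC-MS; IC50 from logistic nonlinear regression.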

[2] = stability in aqueous solution by mass spectrometry; assay type: physicochemical
[3] = ratio of IC50 values against zebrafish HDAC10

Compound	IC50 [1] [nM]	fold greater inhibitory potency than methylketone 2 or methoxymethylketone 3 [1, 3]	stability in aqueous solution [2]	fold difference in potencies between inhibitors 7 and 6 [1, 3] [fold]
NCCCNCCCCCC(=O)C(F)(F)F [compound 1, 7-[(3-aminopropyl)amino]-1,1,1-trifluoroheptan-2-one]	80 ± 10	at least 29 fold	–	–
CC(=O)CCCCCNCCCN [compound 2, 7-[(3-aminopropyl)amino]heptan-2-one]	2300 ± 200	–	–	–
COCC(=O)CCCCCNCCCN [compound 3, 7-[(3-aminopropyl)amino]-1-methoxyheptan-2-one]	35000 ± 100	–	–	–
NCCCNCCCCCB(O)O [compound 4, 5-[(3-aminopropyl)amino]pentylboronic acid]	400000 ± 70000	–	–	–
NCCCNCCCCCS [compound 6, 5-[(3-aminopropyl)amino]pentane-1-thiol]	370 ± 20	–	susceptible to oxidation and begins to forms a disulfide in aqueous solution	–
CC(=O)SCCCCCNCCCN [compound 7, S-{5-[(3-aminopropyl)amino]pentyl} thioacetate]	30 ± 10	–	stable in aqueous solution	12
